# Assay results reported in paper PMC5667346 (Theranostics, 2017).
# Ends that are not written are not given here.
# Tests used:
# [1] = Pharmacokinetic analysis, terminal elimination half-life after i.v. injection; format: in vivo; conditions: male ICR mice, i.v. 500 μg/kg
# [2] = DLS assay; format: physicochemical; conditions: 2 mg/mL in 10 mM PBS, 20°C
# [3] = test system: bacterial colony count in CLP-induced septic mice; experiment: Bacterial count in peritoneal fluid and blood of CLP-operated mice; format: in vivo, mouse; conditions: 500 μg/kg i.v. 12 h after CLP, count at 24 h after CLP, n=10
# Procedure, shortened: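 Polymicrobial sepsis was induced by cecal ligation and puncture (CLP). Mice received the test compound at 500 μg/kg i.v. 12 h after CLP, with untreated CLP mice as comparators. Bacterial loads in peritoneal fluid and blood were determined by counting colonies, with n = 10 per group. Data are mean ± SD from three independent experiments on different days, analysed by Mann-Whitney U test versus CLP only.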
substance,measurement,setting,value
"PEG5K-KSLW: KSLW mono-PEGylated at the N-terminal amine with monomethoxy PEG-ALD, MW 5,000 Da ({mPEG 5 kDa}-KKVVFWVKFK)",In vivo half-life relative to that of KSLW,[1],> 10 fold
same,"Percentage polydispersity (%Pd), DLS",[2],23.3%
same,Average hydrodynamic diameter (DLS),"[2]; filtered 0.22 μm, three repeats with 10 subruns",4.2 nm
same,Decrease of bacterial colony count in the blood,[3],90%
same,Decrease of bacterial colony count in the peritoneal fluid,[3],70%
